# Compound activity: PubChem BioAssay, several laboratories
# Shown are actives, neighbours in structure and some others; about 2% of the full set was active somewhere.
# PPC-1+TRAIL kill: PPC-1 cancer cell killing with TRAIL present. PPC-1 cells + TRAIL, ATPLite viability luminescence. AID 1443. cell killing (% activity), % at 4 µM or 5 µM. actives 0.41% (n = 220,000);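 active = cell killing above 50% in the first pass at 4 µM, then a duplicate retest at 5 µM averaging 50% or more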;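 note: plate controls were cells with TRAIL plus DMSO for no effect and medium-only wells lacking cells for full effect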
# FLuc inh counter: Photinus pyralis luciferase inhibition counter-screen; ATPLite firefly luciferase biochemical luminescence, 10 min; actives 1.5% (n = 200,000); inhibition, % at 10 µM; AID 1006; P08659;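 active = inhibition above about 50% when tested at 10 µM, limit read from the data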
# Target sequence (P08659 whole entry, looked up): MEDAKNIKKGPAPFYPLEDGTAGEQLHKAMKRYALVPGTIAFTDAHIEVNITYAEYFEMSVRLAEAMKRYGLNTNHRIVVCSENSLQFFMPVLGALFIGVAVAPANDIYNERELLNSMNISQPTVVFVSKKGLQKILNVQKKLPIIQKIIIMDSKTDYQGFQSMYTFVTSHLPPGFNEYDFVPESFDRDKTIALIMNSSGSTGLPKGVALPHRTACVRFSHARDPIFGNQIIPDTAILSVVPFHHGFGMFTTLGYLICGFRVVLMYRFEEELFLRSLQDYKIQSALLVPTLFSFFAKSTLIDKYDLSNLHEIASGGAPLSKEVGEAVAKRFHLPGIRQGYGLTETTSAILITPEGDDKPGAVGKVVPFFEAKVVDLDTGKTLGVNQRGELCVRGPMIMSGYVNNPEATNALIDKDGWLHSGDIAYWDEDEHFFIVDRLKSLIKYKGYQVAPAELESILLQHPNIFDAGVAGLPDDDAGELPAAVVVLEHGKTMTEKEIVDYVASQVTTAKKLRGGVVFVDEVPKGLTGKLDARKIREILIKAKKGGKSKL
# TRAIL sens C8: sensitizes caspase-8 expressing cells to TRAIL. NB7+C8 cells + TRAIL, ATPlite viability luminescence. inhibition (viability loss, TRAIL sensitization), % at 10 µM. actives 1% (n = 360,000). AID 624354;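 active = compounds causing at least 50% loss of cell viability in the single-dose screen, relative to plate controls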
# FLuc act counter: firefly luciferase counter-screen for stimulation assays. ATPlite luciferase biochemical, luminescence, 10 min; 0 = ATP-free wells, 1 = DMSO control. activation factor at 10 µM. 200,000 tested, under 10 active;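 active = luciferase activation factor, scaled between plate controls, of at least 2 with compound at 10 µM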
#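 System: cell-free luciferase reagent; medium: PBS as buffer for the ATP substrate; doses: test compounds dosed from 2 mM stocks in 100% DMSO; incubation: 10 min, room temperature; measured by: luminescence from luciferase reaction; read-out: luciferase activation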
# HSP90 refold inh: blocks HSP90-mediated luciferase refolding in reticulocyte lysate | inhibition, % at 5.6 µM | Rabbit reticulocyte lysate, luciferase refolding luminescence, 3 h | actives 0.91% (n = 290,000);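 active = inhibition above the screen-wide mean plus 3 SD, computed separately per campaign, cut at about 16% in these data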;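 note: 0% = DMSO wells and 100% = 60 µM geldanamycin wells; inhibitors lower the luminescence because luciferase stays unfolded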
# PPC-1 tox: PPC-1 cell cytotoxicity; shares compounds with PPC-1+TRAIL kill; PPC-1 viability, ATPlite luminescence, overnight; cytotoxicity, % at 5 µM; actives 50% (n = 1,200);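 active = reconfirmed compounds whose average cytotoxicity reaches 50% or more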;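 note: 0% = DMSO-treated cells and 100% = wells holding medium but no cells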
# * hit, by the source's call; nt = not tested or not shown.
SMILES,PPC-1+TRAIL kill,FLuc inh counter,TRAIL sens C8,FLuc act counter,HSP90 refold inh,PPC-1 tox
CCn1c(=O)c([N+](=O)[O-])c(NCCN(C)C)c2ccccc21,1,-4,2,1,5,nt
COc1cc(Cl)c(C)cc1NC(=O)c1ccc(S(C)(=O)=O)cc1,33,-4,-5,1,-4,nt
CCCCN1C(=O)/C(=C2\SC(N3CCCCC3)=NC2=O)c2ccccc21,40,55*,38,0.5,0,44
CCOc1ccc(-n2c(SC)nc3c(c2=O)SCC3)cc1,-10,1,21,1,8,-12
CC(=O)c1ccc(NC(=O)C(C)Sc2nnc(-c3ccncc3)n2C2CC2)cc1 (stereo unspecified),nt,nt,-7,nt,nt,nt
CCOC(=O)CCCCCC(=O)Nc1ccc2c(c1)CC(=O)N([C@@H](C)CO)C[C@H](C)[C@@H](CN(C)C(=O)Nc1ccc3c(c1)OCO3)O2,nt,nt,-1,nt,nt,nt
Cc1ccccc1C(=O)N/N=C/c1ccncc1,-9,6,-6,0.9,-3,nt
CS(=O)(=O)c1ccc2nc(NC(=O)c3ccco3)sc2c1,46,77*,57*,0.2,4,50
CC(C)N(C)C1CCN(C(=O)Nc2ccc(Cl)c(Cl)c2)CC1,1,-3,3,1,3,3
COc1cc(C2C(C#N)=C(N)N(N(C)C)C3=C2C(=O)CCC3)ccc1O (stereo unspecified),nt,nt,-3,nt,-1,nt
COc1cc2nc(CN(C)Cc3ccc(C(C)(C)C)cc3)[nH]c(=O)c2cc1OC,59*,85*,65*,0.2,-2,58*
CCCCCCCn1c2c(c(=N)c3c1CCC3)CCCC2,31,-5,40,1,3,26
Cc1ccc(C(=O)Nc2cccc(-c3ccc(N4CCOCC4)nn3)c2)cc1C,nt,nt,44,nt,nt,nt
C=CC(c1ccccc1)C(C(=O)c1ccccc1)N(C)C (stereo unspecified),6,0,-10,1,1,nt
COC(=O)C[C@@H]1CC[C@H](NC(=O)c2cnccn2)[C@@H](CO)O1,nt,nt,-18,nt,nt,nt
CCOC(=O)C1CCCN(C(=O)CCc2nnc(-c3ccc(C(C)=O)s3)o2)C1 (stereo unspecified),nt,nt,4,nt,-1,nt
COc1ccc(Nc2nnc(-c3ccccc3)c3ccccc23)cc1C(=O)N1CCCCC1,13,-5,4,1.1,2,nt
c1ccc(-c2nn3c(Cn4nnc5ccccc54)nnc3s2)nc1,11,-4,17,1,6,nt
COc1cccc(N2CCN(c3ncnc4c3[nH]c3ccc(F)cc34)CC2C)c1 (stereo unspecified),63*,-8,95*,1.1,-2,63*
CC(C)(C)C1=C(C#N)C(c2cc3c(cc2Br)OCO3)C(C#N)=C(N)O1 (stereo unspecified),-10,-2,-7,1,nt,4
CC(Oc1ccccc1F)C(=O)NNC(=O)c1cc2ccccc2o1 (stereo unspecified),-10,8,-7,0.9,1,nt
O=C(O)C1C2CC(C(Br)C2Br)C1C(=O)O (stereo unspecified),nt,nt,4,nt,nt,nt
Cc1cc(C(=O)NCCc2ccc(S(N)(=O)=O)cc2)no1,10,-7,-2,1.1,-2,nt
Nc1ccc(C(=O)N/N=C/c2sc(N3CCOCC3)nc2-c2ccccc2)cc1,7,3,-6,1,1,nt
O=S(=O)(c1ccc(NC(=S)N2CCCCC2CO)cc1)N1CCOCC1 (stereo unspecified),nt,nt,-1,nt,nt,nt
SMILES,PPC-1+TRAIL kill,FLuc inh counter,TRAIL sens C8,FLuc act counter,HSP90 refold inh,PPC-1 tox
C=CCn1c(C)cc(C(=O)CSc2nc3ccccc3c(=O)[nH]2)c1C,15,18,25,0.8,1,nt
CCCC(C)NC(=O)c1nc(-c2ccccc2)n(-c2ccccc2)n1 (stereo unspecified),-8,-11,17,1.1,2,4
Cc1nnc2sc(-c3ccccn3)nn12,12,-2,-8,1,-2,3
COc1ccc(NC(=O)CSc2nc3[nH]ncc3c(=O)n2-c2ccccc2C)cc1OC,39,-3,-16,1,5,nt
CC(=O)OCCn1c(C)[n+](CCOC(C)=O)c2cc(Cl)c(Cl)cc21,8,-2,-2,1,0,nt
C[C@H](NC(=O)c1ncn2c1C(=O)N(C)CC2)C(=O)OC(C)(C)C,nt,nt,2,nt,nt,nt
CCc1ccc(Nc2nnc(SCC(=O)NC(=O)c3cccn3C)s2)cc1,46,5,45,0.9,4,41
NNC(=O)c1ccc(COc2ccc3c(c2)CCC3)cc1,18,0,13,1,1,nt
COc1ccccc1C=NN=C(N)C(N)=NN=Cc1ccccc1OC,nt,nt,0,nt,nt,nt
CC(C)C(N)c1csc(NC(=O)Nc2ccc(OC(F)(F)F)cc2)n1 (stereo unspecified),nt,nt,16,nt,nt,nt
COc1ccc(N2CCN(C(=O)Cc3ccc(Br)cc3)CC2)cc1,18,nt,-9,nt,1,nt
Cc1ccc(CNC(=O)c2ccc(S(=O)(=O)N(C)C)cc2)n1C,nt,nt,1,nt,2,nt
Cc1ccccc1NC(=O)c1ccc2c(c1)OCCO2,21,21,-1,0.8,2,19
CCOC(=O)c1cnn(C)c1NC(=O)c1ccc(Cl)cc1Cl,nt,nt,16,nt,-7,nt
O=C(Nc1cccc2ccccc12)C12CC3CC(C1)CC(n1cnc([N+](=O)[O-])n1)(C3)C2,4,-8,7,1.1,1,14
C[C@H](NC(=O)Cc1cccc2ccccc12)C(=O)N1CCOCC1,nt,nt,2,nt,nt,nt
COc1ccc(C(=O)NNC(=S)NC(=O)c2ccc(OC)cc2)cc1,nt,nt,11,nt,-4,nt
CCC(=O)Nc1cc2nn(-c3ccccc3)nc2cc1Cl,60*,74*,64*,0.3,-4,60*
COc1ccc(/C=C/c2nc3ccccc3n2C)cc1,93*,97*,88*,0,40*,92*
COc1cccc(/C=C/C(=O)Nc2ccc3c(c2)OCCO3)c1OC,70*,93*,80*,0.1,21*,66*
Cc1nnc(NC2=NCCC2)s1,16,-6,15,1.1,4,8
COc1cc(/C=N/Nc2ccccn2)ccc1OCC(C)C,33,19,9,0.8,-1,nt
O=C(CCl)N=c1sccn1Cc1ccccc1Cl,98*,nt,95*,nt,1,95*
Cc1nc(SCC(=O)Nc2nc3ccccc3s2)c(C#N)c(C)c1C,96*,-1,95*,1,68*,96*
COc1ccc(C(=O)Nc2ccccc2C(=O)N/N=C/c2ccccn2)cc1OC,75*,nt,85*,nt,4,75*
Cc1ccc(C(=O)Nc2nccs2)cc1,7,83*,24,0.2,6,4
COc1cccc(-c2cnc(C(O)c3ccc(-c4ccccc4)cc3)[nH]2)c1 (stereo unspecified),nt,nt,9,nt,nt,nt
